According to ChEMBL document CHEMBL1152455, “Ribosome protection prevents azithromycin-mediated quorum-sensing modulation and stationary-phase killing of Pseudomonas aeruginosa” (2007):
Activity calls are given as the source filed them. The calls are words filed in the database; no cut-off is given here.

What was measured:
Pseudomonas aeruginosa [1] = assay: Inhibition of rhamnolipid production in Pseudomonas aeruginosa PT1300 harboring vector pEX1.8 up to 50 ug/ml incubated for 24 hrs at 37 degC further 24 hrs at 25 degC; format: functional, organism-based
Procedure, shortened: (§1)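 SW plates (M9 with 0.1% glutamate replacing NH4Cl, 0.2% glucose, 1 mM MgSO4) carried an azithromycin gradient of 0–50 μg/ml. Three-μl droplets of about 10^6 CFU were spotted at equal spacing. Plates were incubated 24 h at 37°C, then 24 h at 25°C.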

Pseudomonas aeruginosa [2] = assay: Inhibition of rhamnolipid production in azithromycin-hypersusceptible Pseudomonas aeruginosa 11B harboring mexX deletion mutant incubated for 24 hrs at 37 degC further 24 hrs at 25 degC; format: functional, organism-based; procedure, shortened: as §1
Pseudomonas aeruginosa [3] = assay: Inhibition of rhamnolipid production in Pseudomonas aeruginosa 12B overexpressing mexXY incubated for 24 hrs at 37 degC further 24 hrs at 25 degC; format: functional, organism-based; procedure, shortened: as §1
Pseudomonas aeruginosa [4] = assay: Inhibition of elastase production in Pseudomonas aeruginosa PT1300 harboring vector pEX1.8 after 18 hrs by elastin Congo red assay; format: functional, organism-based
Procedure, shortened: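 Cultures grew 7 h in Pseudomonas broth. Supernatant was mixed with excess elastin Congo red (4 mg/ml) in 0.1 M Tris pH 7.4, 1 mM CaCl2 and held 18 h at 37°C. After centrifugation, A495 was read and expressed as OD495/OD600 of the culture. Values are means ± standard deviations of five independent experiments.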

Pseudomonas aeruginosa [5] = assay: Inhibition of swarming motility of Pseudomonas aeruginosa PT1300 harboring vector pEX1.8 at 2 ug/ml after 18 hrs; format: functional, organism-based
Procedure, shortened: (§2)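 Swarm plates were 0.5% agar M9 with 0.2% glucose, 1 mM MgSO4 and 0.05% glutamate as nitrogen source, containing azithromycin. Three μl of overnight LB culture was spotted, and plates were read after 18 h at 37°C.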

Pseudomonas aeruginosa [6] = assay: Inhibition of swarming motility of Pseudomonas aeruginosa PT1308 expressing Clostridium perfringens 23S rRNA methylase ErmBP at 2 ug/ml after 18 hrs; format: functional, organism-based; procedure, shortened: as §2
Pseudomonas aeruginosa [7] = assay: Bactericidal activity against stationary-phase Pseudomonas aeruginosa PT1300 culture harboring vector pEX1.8 after 20 to 22 hrs by plating serial dilution method; format: functional, organism-based
Procedure, shortened: (§3)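 Overnight LB cultures (with carbenicillin 100 μg/ml or gentamicin 15 μg/ml for plasmid strains) were diluted to OD600 0.05 in antibiotic-free LB and grown at 37°C to stationary phase. Azithromycin was added to 2-ml aliquots at similar cell densities, and incubation continued 20–22 h at 37°C. Viable counts came from serial dilutions plated on LB agar.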

Pseudomonas aeruginosa [8] = assay: Bactericidal activity against stationary-phase Pseudomonas aeruginosa PT1308 culture expressing Clostridium perfringens 23S rRNA methylase ErmBP assessed as effect on cell viability at 1 to 16 ug/ml after 22 hrs by plating serial dilution method; format: functional, organism-based; procedure, shortened: as §3
Pseudomonas aeruginosa [9] = assay: Bactericidal activity against stationary-phase Pseudomonas aeruginosa PT1300 culture harboring vector pEX1.8 at 1 to 16 ug/ml after 22 hrs by plating serial dilution method in presence of 1 mM Mg2+; format: functional, organism-based
Procedure, shortened: (§4)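 Stationary-phase LB cultures of PT1300 or PT1308 received azithromycin plus 1 mM MgSO4, then 22 h at 37°C. Viable counts came from serial dilutions plated on LB agar. Values are means ± standard deviations of three independent experiments.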

Pseudomonas aeruginosa [10] = assay: Bactericidal activity against stationary-phase Pseudomonas aeruginosa PT1308 culture expressing Clostridium perfringens 23S rRNA methylase ErmBP at 1 to 16 ug/ml after 22 hrs by plating serial dilution method in presence of 1 mM Mg2+; format: functional, organism-based; procedure, shortened: as §4
Pseudomonas aeruginosa [11] = assay: Bactericidal activity against Pseudomonas aeruginosa PT1323 harboring rhlAB-encoding pAKRHL at 2 to 18 ug/ml after 22 hrs by plating serial dilution method; format: functional; procedure, shortened: as §3
Pseudomonas aeruginosa [12] = assay: Bactericidal activity against Pseudomonas aeruginosa PT1332 rhlA mutant harboring vector pAK1900 at 2 to 18 ug/ml after 22 hrs by plating serial dilution method; format: functional; procedure, shortened: as §3
Pseudomonas aeruginosa [13] = assay: Inhibition of rhamnolipid production in Pseudomonas aeruginosa PT1323 harboring pAKRHL expressing rhlAB gene up to 50 ug/ml incubated for 24 hrs at 37 deg C further 24 hrs at 25 deg C; format: functional, organism-based; procedure, shortened: as §1
Pseudomonas aeruginosa [14] = assay: Antimicrobial activity against exponential-phase Pseudomonas aeruginosa PT1323 cultures harboring mutation in bacterial rhlA protein and expressing rhamnosyltransferase rhlAB gene at 1 mg/ml after 18 hrs by susceptibility assay; format: functional, organism-based
Procedure, shortened: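 LB agar plates with an azithromycin gradient (maximal 1 mg/ml) were streaked with each strain. Plates were read after 18 h at 37°C.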

[15] = Ratio of bactericidal activity against Pseudomonas aeruginosa PT712 harboring mutation in bacterial rhlA protein to bactericidal activity against wild type Pseudomonas aeruginosa PAO1 PT5; format: functional; procedure, shortened: as §3

## CC[C@H]1OC(=O)[C@H](C)[C@@H](O[C@H]2C[C@@](C)(OC)[C@@H](O)[C@H](C)O2)[C@H](C)[C@@H](O[C@@H]2O[C@H](C)C[C@H](N(C)C)[C@H]2O)[C@](C)(O)C[C@@H](C)CN(C)[C@H](C)[C@@H](O)[C@]1(C)O [AZITHROMYCIN]
Pseudomonas aeruginosa [1]
  inhibition: Active
Pseudomonas aeruginosa [2]
  inhibition: Active
Pseudomonas aeruginosa [3]
  inhibition: inactive
Pseudomonas aeruginosa [4]
  inhibition: Dose-dependent effect
Pseudomonas aeruginosa [5]
  inhibition: Active
Pseudomonas aeruginosa [6]
  inhibition: inactive
Pseudomonas aeruginosa [7]
  Activity: Dose-dependent effect
Pseudomonas aeruginosa [8]
  Activity: inactive
Pseudomonas aeruginosa [9]
  Activity: inactive
Pseudomonas aeruginosa [10]
  Activity: inactive
Pseudomonas aeruginosa [11]
  Activity: 4
Pseudomonas aeruginosa [12]
  Activity: 1
Pseudomonas aeruginosa [13]
  inhibition: inactive
Pseudomonas aeruginosa [14]
  Activity: inactive
[15]
  Ratio: 1000
